Measurements taken from BindingDB's records for doi:10.1021/jm970240y (Sanofi Recherche, 1997).

target: Integrin alpha-IIb/beta-3 (Homo sapiens, UniProt P08514+P05106); assay: In vitro inhibition of ADP-induced (2.5 uM) human platelet aggregation.
Outline: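 Human PRP from citrated blood (0.38% final) of unmedicated donors, spun 1000g 10 min; compound added in DMSO (0.01% final) 1 min before 2.5 μM ADP. Aggregation by Born method, measured as maximum curve height; percent inhibition calculated against vehicle-alone aggregation.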

Sequence of Integrin alpha-IIb/beta-3 (P05106 27-788 limits assumed): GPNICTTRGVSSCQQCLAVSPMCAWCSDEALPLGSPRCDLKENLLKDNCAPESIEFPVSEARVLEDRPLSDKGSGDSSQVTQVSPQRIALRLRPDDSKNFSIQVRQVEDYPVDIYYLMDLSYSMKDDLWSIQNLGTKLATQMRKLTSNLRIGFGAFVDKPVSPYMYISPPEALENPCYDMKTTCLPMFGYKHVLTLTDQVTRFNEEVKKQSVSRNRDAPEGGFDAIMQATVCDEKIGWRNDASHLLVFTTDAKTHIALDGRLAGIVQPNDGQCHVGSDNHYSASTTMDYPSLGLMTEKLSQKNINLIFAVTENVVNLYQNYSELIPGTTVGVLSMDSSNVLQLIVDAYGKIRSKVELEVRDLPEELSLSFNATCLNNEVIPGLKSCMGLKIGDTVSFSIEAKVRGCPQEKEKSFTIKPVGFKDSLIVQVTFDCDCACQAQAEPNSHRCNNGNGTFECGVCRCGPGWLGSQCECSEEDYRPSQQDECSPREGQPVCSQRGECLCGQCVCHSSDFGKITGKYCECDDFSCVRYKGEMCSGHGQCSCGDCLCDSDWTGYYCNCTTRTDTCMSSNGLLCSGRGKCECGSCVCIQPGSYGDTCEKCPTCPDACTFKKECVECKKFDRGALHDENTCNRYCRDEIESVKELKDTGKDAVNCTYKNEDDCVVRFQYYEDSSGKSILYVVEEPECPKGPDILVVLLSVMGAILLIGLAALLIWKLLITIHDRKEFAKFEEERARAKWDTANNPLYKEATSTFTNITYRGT
Sequence of Integrin alpha-IIb/beta-3 (P08514 32-887 limits assumed): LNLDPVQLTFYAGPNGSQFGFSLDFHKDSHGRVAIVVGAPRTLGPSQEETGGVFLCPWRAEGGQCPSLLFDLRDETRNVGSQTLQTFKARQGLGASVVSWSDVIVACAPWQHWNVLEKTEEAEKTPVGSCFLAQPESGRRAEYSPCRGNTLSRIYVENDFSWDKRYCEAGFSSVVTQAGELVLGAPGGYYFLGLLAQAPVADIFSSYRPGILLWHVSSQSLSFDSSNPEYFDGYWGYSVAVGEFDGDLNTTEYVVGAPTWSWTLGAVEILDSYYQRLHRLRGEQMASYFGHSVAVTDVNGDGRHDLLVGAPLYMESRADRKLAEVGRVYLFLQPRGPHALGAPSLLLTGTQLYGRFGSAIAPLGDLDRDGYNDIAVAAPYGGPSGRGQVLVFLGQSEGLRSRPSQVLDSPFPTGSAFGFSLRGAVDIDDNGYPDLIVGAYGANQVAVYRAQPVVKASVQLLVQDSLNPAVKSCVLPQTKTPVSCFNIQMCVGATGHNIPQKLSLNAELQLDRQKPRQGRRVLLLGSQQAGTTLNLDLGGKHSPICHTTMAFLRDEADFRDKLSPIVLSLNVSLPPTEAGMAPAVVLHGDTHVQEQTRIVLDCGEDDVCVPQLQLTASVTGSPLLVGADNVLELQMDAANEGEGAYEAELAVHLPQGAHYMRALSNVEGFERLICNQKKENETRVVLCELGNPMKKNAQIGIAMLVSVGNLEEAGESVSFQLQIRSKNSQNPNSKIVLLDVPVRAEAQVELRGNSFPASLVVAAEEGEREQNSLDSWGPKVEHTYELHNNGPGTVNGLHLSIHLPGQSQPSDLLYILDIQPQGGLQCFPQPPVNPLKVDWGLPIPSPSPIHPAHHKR
Sequence of Integrin alpha-IIb/beta-3 (P08514 891-1039 limits assumed): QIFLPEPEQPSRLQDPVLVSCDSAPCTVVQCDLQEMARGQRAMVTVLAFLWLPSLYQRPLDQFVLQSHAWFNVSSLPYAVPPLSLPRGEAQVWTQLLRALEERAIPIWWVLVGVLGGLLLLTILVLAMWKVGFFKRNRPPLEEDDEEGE

| IC50 [nM] | Compound |
| --- | --- |
| 250 | CC(C(=O)O)N1CCC(Nc2nc(-c3ccc(C(=N)N)cc3)cs2)CC1 (configuration not stated) [2-{4-[4-(4-carbamimidoyl-phenyl)-thiazol-2-ylamino]-piperidin-1-yl}-propionic acid] |
| 42 | N=C(N)c1ccc(-c2csc(NC3CCN(CC(=O)O)CC3)n2)cc1 [{4-[4-(4-Carbamimidoyl-phenyl)-thiazol-2-ylamino]-piperidin-1-yl}-acetic acid] |
| 65 | N=C(N)c1ccc(-c2csc(NC3CCN(C(C(=O)O)c4ccccc4)CC3)n2)cc1 (configuration not stated) [{4-[4-(4-Carbamimidoyl-phenyl)-thiazol-2-ylamino]-piperidin-1-yl}-phenyl-acetic acid] |
| > 10000 | CC(C)(C(=O)O)N1CCC(Nc2nc(-c3ccc(C(=N)N)cc3)cs2)CC1 [2-{4-[4-(4-Carbamimidoyl-phenyl)-thiazol-2-ylamino]-piperidin-1-yl}-2-methyl-propionic acid] |
| 1800 | N=C(N)c1ccc(-c2csc(NC3CCN(CCC(=O)O)CC3)n2)cc1 [3-{4-[4-(4-carbamimidoyl-phenyl)-thiazol-2-ylamino]-piperidin-1-yl}-propionic acid] |
| 6000 | N=C(N)c1ccc(-c2csc(NC3CCN(C(C(=O)O)c4ccccc4Cl)CC3)n2)cc1 (configuration not stated) [4-[4-(4-carbamimidoyl-phenyl)-thiazol-2-ylamino]-piperidin-1-yl}-(2-chloro-phenyl)-acetic acid] |
| 85 | COC(=O)CC(C(=O)O)N1CCC(Nc2nc(-c3ccc(C(=N)N)cc3)cs2)CC1 (configuration not stated) [2-{4-[4-(4-Carbamimidoyl-phenyl)-thiazol-2-ylamino]-piperidin-1-yl}-succinic acid 4-methyl ester] |

| Compound | IC50 [nM] |
| --- | --- |
| CN(c1nc(-c2ccc(C(=N)N)cc2)cs1)C1CCN(CC(=O)O)CC1 [(4-{[4-(4-carbamimidoyl-phenyl)-thiazol-2-yl]-methyl-amino}-piperidin-1-yl)-acetic acid] | 160 |
| N=C(N)c1ccc(-c2csc(N(Cc3ccccc3)C3CCN(CC(=O)O)CC3)n2)cc1 [(4-{Benzyl-[4-(4-carbamimidoyl-phenyl)-thiazol-2-yl]-amino}-piperidin-1-yl)-acetic acid] | 230 |
| N=C(N)c1ccc(-c2csc(N(CCCC(=O)O)C3CCN(CC(=O)O)CC3)n2)cc1 [4-[[4-(4-Carbamimidoyl-phenyl)-thiazol-2-yl]-(1-carboxymethyl-piperidin-4-yl)-amino]-butyric acid] | 96 |
| N=C(N)c1ccc(-c2csc(N(CC(=O)O)C3CCN(CC(=O)O)CC3)n2)cc1 [[[4-(4-Carbamimidoyl-phenyl)-thiazol-2-yl]-(1-carboxymethyl-piperidin-4-yl)-amino]-acetic acid] | 170 |
| N=C(N)c1ccc(-c2csc(N(CCC(=O)O)C3CCN(CC(=O)O)CC3)n2)cc1 [3-[[4-(4-Carbamimidoyl-phenyl)-thiazol-2-yl]-(1-carboxymethyl-piperidin-4-yl)-amino]-propionic acid] | 46 |
